The source of these data is ChEMBL document CHEMBL4340529, “Selective degradation of CDK6 by a palbociclib based PROTAC” (Bioorg Med Chem Lett, 2019).

Test [1] deals with T1, Protein cereblon/Cyclin-dependent kinase 6 (Homo sapiens) (UniProt Q00534+Q96SW2). Kind of test: Induction of CRBN-mediated CDK6 degradation in human MIAPaCa2 cells at 0.5 uM measured after 4 hrs by western blot analysis. In kind it is cell-based. Put shortly: (§1)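 MiaPaCa2 cells treated with degrader analogs at 0.5 μM for 4 h; lysates analysed by Western blot for CDK4, CDK6 and RB.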

The target of test [2] is T2, Protein cereblon/Cyclin-dependent kinase 4 (Homo sapiens) (UniProt P11802+Q96SW2). Description: Induction of CRBN-mediated CDK4 degradation in human MIAPaCa2 cells at 0.5 uM measured after 4 hrs by western blot analysis. Format: cell-based. An outline of the steps: as §1
The target of test [3] is T1, Protein cereblon/Cyclin-dependent kinase 6 (Homo sapiens). Description: Induction of CRBN-mediated CDK6 degradation in human HPNE cells at 500 nM by Western blot analysis. In kind it is cell-based. Particulars: TDE = time-dependent effect. (In western blotting, separated proteins are transferred to a membrane and probed.)
Test [4] has as its target T2, Protein cereblon/Cyclin-dependent kinase 4 (Homo sapiens). Description: Induction of CRBN-mediated CDK4 degradation in human MIAPaCa2 cells at 0.1 uM measured after 24 hrs by western blot analysis. Format: cell-based. Put shortly:
(§2)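 Dose-response in MiaPaCa2 cells: graded degrader concentrations for 4 h and for 24 h; CDK4 and CDK6 read by immunoblot.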

The target of test [5] is T1, Protein cereblon/Cyclin-dependent kinase 6 (Homo sapiens). Description: Induction of CRBN-mediated CDK6 degradation in human HPNE cells at 0.1 uM measured after 24 hrs by western blot analysis. Format: cell-based. An outline of the steps:
(§3)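 HPNE cells given a range of degrader concentrations and harvested at 4 h and at 24 h; CDK4 and CDK6 levels read by Western blot.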

The target in test [6] is Protein cereblon/Retinoblastoma-associated protein (Homo sapiens) (UniProt P06400+Q96SW2). Description: Induction of CRBN-mediated RB degradation in human MIAPaCa2 cells at 0.5 uM measured after 4 hrs by western blot analysis. In kind it is cell-based. Put shortly: as §1
Test [7] has as its target T1, Protein cereblon/Cyclin-dependent kinase 6 (Homo sapiens). Kind of test: Induction of CRBN-mediated CDK6 degradation in human HPNE cells at 0.1 uM measured after 4 hrs by Western blot analysis. Format: cell-based. Put shortly: as §3
For test [8] the target is unchanged. Description: Induction of CRBN-mediated CDK6 degradation in human MIAPaCa2 cells at 1 uM measured after 24 hrs in presence of palbociclib by western blot analysis. In kind it is cell-based. An outline of the steps: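 Competition test: MiaPaCa2 cells incubated 24 h with palbociclib 10 µM, degrader 1 µM, or both together; lysates probed for CDK4 and CDK6 by Western blot.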

Test [9] has the same target. Description: Induction of CRBN-mediated CDK6 degradation in human MIAPaCa2 cells at 1 uM measured after 24 hrs by western blot analysis. In kind it is cell-based.
Test [10] shares this target. Kind of test: Induction of CRBN-mediated CDK6 degradation in human MIAPaCa2 cells at 1 uM measured after 8 hrs in presence of proteasome inhibitor MG132 by Western blot analysis. Format: cell-based.
The target is the same in test [11]. Description: Induction of CRBN-mediated CDK6 degradation in human MIAPaCa2 cells at 0.1 uM measured after 4 hrs by Western blot analysis. Format: cell-based. An outline of the steps: as §2
Test [12] deals with Protein cereblon/Cyclin-dependent kinase 7 (Homo sapiens) (UniProt P50613+Q96SW2). Description: Induction of CRBN-mediated CDK7 degradation in human MIAPaCa2 cells at 0.5 uM measured after 24 hrs by western blot analysis. Format: cell-based. An outline of the steps:
(§4)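 MiaPaCa2 cells exposed to 0.5 μM of each degrader analog for 24 h; lysates immunoblotted for CDK2, CDK5, CDK7 and CDK9 within a kinase panel.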

Test [13] addresses Protein cereblon/Cyclin-dependent kinase 5 (Homo sapiens) (UniProt Q00535+Q96SW2). Kind of test: Induction of CRBN-mediated CDK5 degradation in human MIAPaCa2 cells at 0.5 uM measured after 24 hrs by western blot analysis. Format: cell-based. An outline of the steps: as §4
For test [14], the target named is T2, Protein cereblon/Cyclin-dependent kinase 4 (Homo sapiens). Description: Induction of CRBN-mediated CDK4 degradation in human HPNE cells at 0.1 uM measured after 24 hrs by western blot analysis. In kind it is cell-based. Put shortly:
as §3

Test [15] concerns the target T1, Protein cereblon/Cyclin-dependent kinase 6 (Homo sapiens). Kind of test: Induction of CRBN-mediated CDK6 degradation in human MIAPaCa2 cells at 0.15 to 5 uM measured after 4 hrs by Western blot analysis. In kind it is cell-based.
For test [16] the target is unchanged. Description: Induction of CRBN-mediated CDK6 degradation in human HPNE cells at 5 to 10 uM measured after 4 hrs by Western blot analysis. Format: cell-based.
Test [17] shares this target. Kind of test: Induction of CRBN-mediated CDK6 degradation in human MIAPaCa2 cells at 0.1 uM measured after 24 hrs by western blot analysis. In kind it is cell-based. An outline of the steps:
as §2

The target is the same in test [18]. Description: Induction of CRBN-mediated CDK6 degradation in human MIAPaCa2 cells at 5 to 10 uM measured after 4 hrs by western blot analysis. In kind it is cell-based.
The target in test [19] is Protein cereblon/Cyclin-dependent kinase 2 (Homo sapiens) (UniProt P24941+Q96SW2). Kind of test: Induction of CRBN-mediated CDK2 degradation in human MIAPaCa2 cells at 0.5 uM measured after 24 hrs by western blot analysis. In kind it is cell-based. An outline of the steps: as §4
Test [20] addresses T1, Protein cereblon/Cyclin-dependent kinase 6 (Homo sapiens). Kind of test: Induction of CRBN-mediated CDK6 degradation in human MIAPaCa2 cells at 500 nM by Western blot analysis. In kind it is cell-based. The settings on record: TDE = time-dependent effect.
Test [21] has as its target Protein cereblon/Cyclin-dependent kinase 6/G1/S-specific cyclin-D3 (Homo sapiens) (UniProt P30281+Q00534+Q96SW2). Description: Induction of CRBN-mediated CDK6/cyclin D3 (unknown origin) degradation. Format: protein assay.
Test [22] has as its target Protein cereblon/Cyclin-dependent kinase 9 (Homo sapiens) (UniProt P50750+Q96SW2). Description: Induction of CRBN-mediated CDK9 degradation in human MIAPaCa2 cells at 0.5 uM measured after 24 hrs by western blot analysis. Format: cell-based. Put shortly:
as §4

In test [23] the target is T1, Protein cereblon/Cyclin-dependent kinase 6 (Homo sapiens). Kind of test: Induction of CRBN-mediated CDK6 degradation in human MIAPaCa2 cells at 1 uM measured after 24 hrs in presence of pomalidomide by Western blot analysis. Format: cell-based. Put shortly:
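CRBN-ligand competition in MiaPaCa2 cells: pomalidomide 0.1–10 µM given alone or with degrader 1 µM for 24 h; lysates immunoblotted for CDK6.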

For test [24], the target named is T2, Protein cereblon/Cyclin-dependent kinase 4 (Homo sapiens). Description: Induction of CRBN-mediated CDK4 degradation in human MIAPaCa2 cells at 0.1 uM measured after 4 hrs by western blot analysis. In kind it is cell-based. Put shortly: as §2
A short description of test [25]: Induction of CRBN-mediated CDK4/cyclin D1 (unknown origin) degradation. The settings on record: Homo sapiens.
Test [26] addresses T2, Protein cereblon/Cyclin-dependent kinase 4 (Homo sapiens). Kind of test: Induction of CRBN-mediated CDK4 degradation in human HPNE cells at 0.1 uM measured after 4 hrs by western blot analysis. In kind it is cell-based. Put shortly:
as §3

The source made the active and inactive calls. The rule behind the calls is not given here. Bounds are passed on as bounds.

T1 sequence (Q00534 whole entry, looked up): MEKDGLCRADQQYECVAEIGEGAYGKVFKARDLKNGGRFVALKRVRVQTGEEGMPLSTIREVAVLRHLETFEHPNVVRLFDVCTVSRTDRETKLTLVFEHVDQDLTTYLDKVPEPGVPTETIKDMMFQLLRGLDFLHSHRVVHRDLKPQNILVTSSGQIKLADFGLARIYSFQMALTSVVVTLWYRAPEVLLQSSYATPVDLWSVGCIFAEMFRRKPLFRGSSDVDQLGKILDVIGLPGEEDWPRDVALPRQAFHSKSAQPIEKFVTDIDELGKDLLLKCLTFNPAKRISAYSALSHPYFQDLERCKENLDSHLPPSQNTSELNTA
T1 sequence (Q96SW2 whole entry, looked up): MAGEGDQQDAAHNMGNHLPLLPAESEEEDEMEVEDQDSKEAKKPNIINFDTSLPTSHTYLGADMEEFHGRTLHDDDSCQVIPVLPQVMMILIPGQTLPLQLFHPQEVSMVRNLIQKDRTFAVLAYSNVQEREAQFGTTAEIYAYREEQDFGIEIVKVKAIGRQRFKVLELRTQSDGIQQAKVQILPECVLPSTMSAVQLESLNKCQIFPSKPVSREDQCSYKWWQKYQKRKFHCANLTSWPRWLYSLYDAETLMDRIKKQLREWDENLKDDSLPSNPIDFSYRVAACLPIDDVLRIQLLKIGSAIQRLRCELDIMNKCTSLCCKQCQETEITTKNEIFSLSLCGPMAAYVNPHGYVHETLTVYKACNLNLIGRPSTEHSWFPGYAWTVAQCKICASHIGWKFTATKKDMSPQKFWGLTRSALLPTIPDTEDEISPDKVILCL
T2 sequence (P11802 2-303 limits assumed): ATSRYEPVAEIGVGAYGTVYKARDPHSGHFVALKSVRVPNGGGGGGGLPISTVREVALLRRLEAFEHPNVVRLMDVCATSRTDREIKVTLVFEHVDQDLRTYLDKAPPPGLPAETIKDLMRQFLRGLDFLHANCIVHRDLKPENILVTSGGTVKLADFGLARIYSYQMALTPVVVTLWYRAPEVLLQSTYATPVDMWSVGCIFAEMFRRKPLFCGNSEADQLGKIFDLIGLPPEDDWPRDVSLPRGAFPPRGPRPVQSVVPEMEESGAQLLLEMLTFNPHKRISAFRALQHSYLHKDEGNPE
T2 sequence (Q96SW2 whole entry partner): as the sequence (Q96SW2 whole entry, looked up) above
Chain of Protein cereblon/Cyclin-dependent kinase 6/G1/S-specific cyclin-D3 (Homo sapiens) (P30281 whole entry, looked up): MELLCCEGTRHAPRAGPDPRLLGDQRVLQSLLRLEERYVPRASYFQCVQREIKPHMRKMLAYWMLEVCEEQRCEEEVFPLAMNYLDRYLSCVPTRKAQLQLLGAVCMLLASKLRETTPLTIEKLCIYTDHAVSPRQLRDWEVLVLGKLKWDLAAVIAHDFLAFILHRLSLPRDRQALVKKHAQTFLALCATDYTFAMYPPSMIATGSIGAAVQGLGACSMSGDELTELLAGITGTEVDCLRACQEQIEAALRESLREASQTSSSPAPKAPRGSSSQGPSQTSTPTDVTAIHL
Chain of Protein cereblon/Cyclin-dependent kinase 6/G1/S-specific cyclin-D3 (Homo sapiens) (Q00534 whole entry, looked up): as the sequence (Q00534 whole entry, looked up) above
Chain of Protein cereblon/Cyclin-dependent kinase 6/G1/S-specific cyclin-D3 (Homo sapiens) (Q96SW2 whole entry, looked up): as the sequence (Q96SW2 whole entry, looked up) above
Chain of Protein cereblon/Cyclin-dependent kinase 7 (Homo sapiens) (P50613 whole entry, looked up): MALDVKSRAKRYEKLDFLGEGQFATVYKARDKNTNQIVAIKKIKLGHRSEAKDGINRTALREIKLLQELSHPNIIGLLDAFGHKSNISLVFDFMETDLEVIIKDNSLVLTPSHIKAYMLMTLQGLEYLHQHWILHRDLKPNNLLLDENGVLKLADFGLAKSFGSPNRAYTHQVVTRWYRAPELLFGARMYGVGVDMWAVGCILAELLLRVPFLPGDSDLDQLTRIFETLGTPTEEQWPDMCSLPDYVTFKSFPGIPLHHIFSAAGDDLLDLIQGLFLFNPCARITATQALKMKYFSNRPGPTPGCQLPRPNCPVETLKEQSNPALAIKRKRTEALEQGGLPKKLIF
Chain of Protein cereblon/Cyclin-dependent kinase 7 (Homo sapiens) (Q96SW2 whole entry, looked up): as the sequence (Q96SW2 whole entry, looked up) above
Chain of Protein cereblon/Cyclin-dependent kinase 9 (Homo sapiens) (P50750 whole entry, looked up): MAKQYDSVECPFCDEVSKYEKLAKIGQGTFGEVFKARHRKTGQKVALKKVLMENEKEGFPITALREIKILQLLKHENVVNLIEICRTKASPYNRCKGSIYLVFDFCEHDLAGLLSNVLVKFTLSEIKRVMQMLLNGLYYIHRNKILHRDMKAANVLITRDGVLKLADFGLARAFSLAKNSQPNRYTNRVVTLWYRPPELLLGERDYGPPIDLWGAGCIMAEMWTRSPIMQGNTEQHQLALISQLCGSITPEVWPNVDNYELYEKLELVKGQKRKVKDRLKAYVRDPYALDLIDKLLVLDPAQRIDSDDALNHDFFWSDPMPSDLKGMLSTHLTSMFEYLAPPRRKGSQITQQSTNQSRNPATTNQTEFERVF
Chain of Protein cereblon/Cyclin-dependent kinase 9 (Homo sapiens) (Q96SW2 whole entry, looked up): as the sequence (Q96SW2 whole entry, looked up) above
Chain of Protein cereblon/Retinoblastoma-associated protein (Homo sapiens) (P06400 whole entry, looked up): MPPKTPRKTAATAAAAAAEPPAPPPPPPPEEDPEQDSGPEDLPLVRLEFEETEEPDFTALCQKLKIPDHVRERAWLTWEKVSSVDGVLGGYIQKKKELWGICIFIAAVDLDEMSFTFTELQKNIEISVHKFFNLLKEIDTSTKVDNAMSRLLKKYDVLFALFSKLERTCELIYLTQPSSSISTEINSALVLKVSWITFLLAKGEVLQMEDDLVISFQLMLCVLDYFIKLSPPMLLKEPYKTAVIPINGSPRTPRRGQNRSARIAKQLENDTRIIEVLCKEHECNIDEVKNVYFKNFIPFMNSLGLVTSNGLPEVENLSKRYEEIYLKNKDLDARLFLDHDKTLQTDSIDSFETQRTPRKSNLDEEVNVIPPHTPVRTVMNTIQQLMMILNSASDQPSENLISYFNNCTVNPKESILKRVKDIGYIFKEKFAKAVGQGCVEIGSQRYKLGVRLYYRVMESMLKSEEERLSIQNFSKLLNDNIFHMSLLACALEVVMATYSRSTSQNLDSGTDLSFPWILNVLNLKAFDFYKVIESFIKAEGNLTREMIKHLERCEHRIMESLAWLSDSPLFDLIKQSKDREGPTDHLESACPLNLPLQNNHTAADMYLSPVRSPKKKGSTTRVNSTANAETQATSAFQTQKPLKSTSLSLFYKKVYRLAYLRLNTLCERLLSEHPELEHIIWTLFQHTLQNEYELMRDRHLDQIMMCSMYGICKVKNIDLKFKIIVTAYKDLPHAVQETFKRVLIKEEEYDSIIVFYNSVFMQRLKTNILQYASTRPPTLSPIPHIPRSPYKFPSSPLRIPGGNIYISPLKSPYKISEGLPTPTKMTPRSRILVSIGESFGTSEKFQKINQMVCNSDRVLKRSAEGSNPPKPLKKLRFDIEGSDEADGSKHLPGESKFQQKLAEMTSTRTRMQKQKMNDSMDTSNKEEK
Chain of Protein cereblon/Retinoblastoma-associated protein (Homo sapiens) (Q96SW2 whole entry, looked up): as the sequence (Q96SW2 whole entry, looked up) above
Chain of Protein cereblon/Cyclin-dependent kinase 5 (Homo sapiens) (Q00535 whole entry, looked up): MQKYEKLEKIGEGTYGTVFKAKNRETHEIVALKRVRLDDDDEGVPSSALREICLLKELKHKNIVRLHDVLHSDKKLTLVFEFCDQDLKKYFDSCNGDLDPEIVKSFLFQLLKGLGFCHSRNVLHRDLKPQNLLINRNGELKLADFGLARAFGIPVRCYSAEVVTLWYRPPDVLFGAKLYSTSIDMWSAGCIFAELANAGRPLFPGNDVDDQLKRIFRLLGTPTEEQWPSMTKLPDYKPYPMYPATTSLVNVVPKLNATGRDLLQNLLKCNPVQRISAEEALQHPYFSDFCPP
Chain of Protein cereblon/Cyclin-dependent kinase 5 (Homo sapiens) (Q96SW2 whole entry, looked up): as the sequence (Q96SW2 whole entry, looked up) above

Take `CC(=O)c1c(C)c2cnc(Nc3ccc(N4CCN(CCCCCC(=O)Nc5cccc6c5C(=O)N(C5CCC(=O)NC5=O)C6=O)CC4)cn3)nc2n(C2CCCC2)c1=O` (stereo not drawn): the outcome in [1] and in test [2] was Active.
Consider `CC(=O)c1c(C)c2cnc(Nc3ccc(N4CCN(CC(=O)NCCCCNc5cccc6c5C(=O)N(C5CCC(=O)NC5=O)C6=O)CC4)cn3)nc2n(C2CCCC2)c1=O` (stereo not drawn), for which the outcome in test [1] and in test [2] was Active.
Regarding `CC(=O)c1c(C)c2cnc(Nc3ccc(N4CCN(CC(=O)NCCCOCCOCCOCCCNc5cccc6c5C(=O)N(C5CCC(=O)NC5=O)C6=O)CC4)cn3)nc2n(C2CCCC2)c1=O` (stereo not drawn), the Activity result in [3] is “Tde”; in test [20] it was “Tde”; in [21] it was 6.61 nM; in test [25], less than 1.5 nM. Besides, the outcome in [4], in [6], in [8], in [10], in test [2] and in [12] was inactive. Besides, the outcome in test [13], in test [14], in test [19], in [22], in [23] and in [24] was inactive. For the same compound, the outcome in test [26] was inactive. The result in test [5], in [7], in [1], in [9], in [11] and in [15] was Active. Further, the result in test [16], in test [17] and in test [18] was Active.
As to `CC(=O)c1c(C)c2cnc(Nc3ccc(N4CCN(CCOCCOCCOc5cccc6c5C(=O)N(C5CCC(=O)NC5=O)C6=O)CC4)cn3)nc2n(C2CCCC2)c1=O` (stereo not drawn), the result in test [1] and in test [2] was Active.
`CC(=O)c1c(C)c2cnc(Nc3ccc(N4CCN(CC(=O)NCCCCCCCCNc5cccc6c5C(=O)N(C5CCC(=O)NC5=O)C6=O)CC4)cn3)nc2n(C2CCCC2)c1=O` (stereo not drawn): the result in test [1] was Active.
